Source: PubChem BioAssay
Calls of active or inactive are those of the source.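 How the source made its calls, unless noted: active means Her2 level under about 52% in both replicate screens, with viability over 70% of control (limit read from the data); inconclusive means Her2 under the limit in one screen only, or viability under 70%; inactive means Her2 level above the set limit.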

Assays:
[1] = Her2 expression decrease, cell viability multiplex – SKBR3 breast tumor cells, AlphaScreen, ATP viability, primary screen (AID 461); settings: SKBR3 Her2 protein level, 18-24 h, measured here: SKBR3 viability, ATP luminescence, at 10 µM;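 on Her2 level: lower value means less Her2 protein in the cells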;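 on viability: percent of carrier control wells set as 100% viability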
[2] = biological target: Receptor tyrosine-protein kinase erbB-2 (Homo sapiens) (UniProt P04626); test: as above; settings: 18-24 h, at 10 µM, stronger effect = lower value
Chain of Receptor tyrosine-protein kinase erbB-2 (Homo sapiens) (P04626 whole entry, looked up): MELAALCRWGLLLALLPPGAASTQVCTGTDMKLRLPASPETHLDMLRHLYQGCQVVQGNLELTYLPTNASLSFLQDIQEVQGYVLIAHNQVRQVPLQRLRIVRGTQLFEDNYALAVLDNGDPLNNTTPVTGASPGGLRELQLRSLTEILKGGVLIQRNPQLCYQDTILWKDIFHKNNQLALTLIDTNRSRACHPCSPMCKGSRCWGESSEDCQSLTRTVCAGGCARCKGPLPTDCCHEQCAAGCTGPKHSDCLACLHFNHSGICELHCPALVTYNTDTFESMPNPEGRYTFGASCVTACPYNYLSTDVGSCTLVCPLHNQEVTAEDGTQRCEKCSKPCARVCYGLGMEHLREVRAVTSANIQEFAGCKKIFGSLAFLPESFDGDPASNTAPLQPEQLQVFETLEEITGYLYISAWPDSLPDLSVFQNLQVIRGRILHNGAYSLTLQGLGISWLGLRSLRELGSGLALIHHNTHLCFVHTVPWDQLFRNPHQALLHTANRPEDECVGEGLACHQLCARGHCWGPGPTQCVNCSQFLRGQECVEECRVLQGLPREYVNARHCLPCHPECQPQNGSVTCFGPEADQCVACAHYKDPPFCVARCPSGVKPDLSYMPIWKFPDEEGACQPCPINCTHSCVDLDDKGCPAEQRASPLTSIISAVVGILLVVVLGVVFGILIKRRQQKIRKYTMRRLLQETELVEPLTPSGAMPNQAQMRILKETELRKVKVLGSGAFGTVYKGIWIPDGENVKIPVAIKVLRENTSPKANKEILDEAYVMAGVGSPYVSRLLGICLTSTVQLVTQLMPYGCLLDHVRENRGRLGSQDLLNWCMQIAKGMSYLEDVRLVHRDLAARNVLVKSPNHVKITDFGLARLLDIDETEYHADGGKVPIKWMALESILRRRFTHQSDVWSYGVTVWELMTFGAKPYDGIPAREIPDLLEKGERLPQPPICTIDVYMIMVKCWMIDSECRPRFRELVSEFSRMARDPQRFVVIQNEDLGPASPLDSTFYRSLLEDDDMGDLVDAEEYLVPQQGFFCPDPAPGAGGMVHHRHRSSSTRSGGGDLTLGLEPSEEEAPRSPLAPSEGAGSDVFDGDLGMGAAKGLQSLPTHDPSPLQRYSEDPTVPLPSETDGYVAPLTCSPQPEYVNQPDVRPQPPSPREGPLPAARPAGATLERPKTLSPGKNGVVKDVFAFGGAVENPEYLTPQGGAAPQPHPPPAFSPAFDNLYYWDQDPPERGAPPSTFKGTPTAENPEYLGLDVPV

[3] = reduced viability of SK-BR-3 breast cancer cells – cell-based, 24 h, human, pilot screen (AID 572;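 active means viability at or below 10% of carrier control in both of two separate runs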;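 further: compound exposure lasted between 18 and 24 h rather than exactly 24 h; 100% = carrier-treated control wells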); settings: SK-BR-3 viability, CellTiter-Glo luminescence, at 10 µM, stronger effect = lower value
[4] = HUVEC growth inhibition – cell-based, human, primary screen (AID 575;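 active means viability at or below 30% in both replicate assays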;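 further: 100% = median of untreated cell wells with 0.1% DMSO on each plate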); settings: HUVEC proliferation, CellTiter-Glo luminescence, 72 h; at 10 µM; stronger effect = lower value
Method in brief: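 Assay system: Primary human umbilical vein endothelial cells | Quantity: 1250 cells per well | Medium: Supplemented EBM, 2% fetal bovine serum | Detection: CellTiter-Glo luminescence measuring cellular ATP | Read-out: % viability vs DMSO wells | Plate: Collagen-coated 384-well format | Times: 72 h exposure, 37 °C, 5% CO2, 30 min RT equilibration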

[5] = H69AR cell proliferation blockers – human, duplicate replicates, primary screen (AID 580;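 active means viability at or under a set limit in both replicates, limit being median viability minus 3 SD, cut at about 48% in these data, passing the limit was not always enough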;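 further: 100% = mean luminescence of untreated wells and 0% = no signal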); settings: H69AR lung tumor cells viability, ATP luminescence, 72 h; at 10 µM; stronger effect = lower value
[6] = MRP1 drug-resistance reversers in H69AR cells – cell-based, doxorubicin co-treatment, pilot screen (AID 601;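 active means viability loss from added drug above about 55%, and viability with drug at most 40%, in both replicates, limit read from the data, passing the limit was not always enough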); settings: CellTiter-Glo, 72 h, at 10 µM; for differential viability (reversal): stronger effect = higher value
[7] = yeast transport mutant growth inhibition pilot in 384-well plates, post-Golgi transport modulator project (AID 636; in the data active means inhibition above about 31%); settings: absorbance 615 nm, about 18 h, stronger effect = higher value
[8] = growth suppression of yeast trafficking mutant, preliminary HTS, modulators of trafficking downstream of Golgi apparatus project, 1536-format plate, OD 615 nm (AID 637; in the data active means inhibition above about 30%); settings: yeast transport mutant growth, absorbance 615 nm, 18 h; stronger effect = higher value
[9] = H69AR cells + 2 uM doxorubicin, measured here: viability with 2 uM doxorubicin, stronger effect = lower value
[10] = H69AR cells, compound alone cytotoxicity

Structure (SMILES) | viability [1] [%] | Her2 level [2] | viability [3] | viability [4] | viability [5] | differential viability (reversal) ([6]; H69AR cells + 2 uM doxorubicin) | viability [6, 9] [%] | viability [6, 10] [%] | inhibition [7] | inhibition [8]
COc1ccc(C2c3sc(=O)[nH]c3SC3C4CCC(C4)C23)cc1 (stereo not given) | 99.5 | 94.5% (inactive) | 99.5% (inactive) | 80.1% (inactive) | 89.7% (inactive) | 1.93% (inactive) | 87.7 | 89.7 | 6.4% (inactive) | 5.97% (inactive)
CCOc1ccc(OCc2ccc(C(=O)Nc3cccc(C)n3)o2)cc1 | 101 | 85% (inactive) | 101% (inactive) | 84.1% (inactive) | 93.4% (inactive) | 6.08% (inactive) | 87.3 | 93.4 | -1.58% (inactive) | -1.61% (inactive)
COc1ccc(/C(O)=C2/C(=O)C(=O)N(CCN(C)C)C2c2ccccn2)cc1OC (stereo not given) | 92.5 | 91.5% (inactive) | 92.5% (inactive) | 103% (inactive) | 91.5% (inactive) | 3.17% (inactive) | 88.3 | 91.5 | -4.19% (inactive) | -6.19% (inactive)
Cc1cc2c(c(=O)o1)C(Cc1ccccc1)C(C#N)=C(N)O2 (stereo not given) | 94 | 96% (inactive) | 94% (inactive) | 87.2% (inactive) | 98.7% (inactive) | 21.6% (inactive) | 77.2 | 98.7 | 1.45% (inactive) | 1.8% (inactive)
Nc1nnc(-c2cn(-c3ccccc3)nc2-c2ccccc2)o1 | 73 | 131% (inactive) | 73% (inactive) | 77.3% (inactive) | 91.2% (inactive) | 10.7% (inactive) | 80.5 | 91.2 | 2.47% (inactive) | -15.5% (inactive)
O=C(NCC1CCCO1)C1CCCN(S(=O)(=O)c2cccc3nsnc23)C1 (stereo not given) | 95.5 | 118% (inactive) | 95.5% (inactive) | 93.2% (inactive) | 98.5% (inactive) | 14.3% (inactive) | 84.2 | 98.5 | -2.27% (inactive) | -7.62% (inactive)
COc1ccc(C(C(C(=O)c2ccco2)N2CCOCC2)N2CCOCC2)cc1 (stereo not given) | 97 | 95% (inactive) | 97% (inactive) | 85.6% (inactive) | 87.3% (inactive) | -4.03% (inactive) | 91.4 | 87.3 | -6.53% (inactive) | -10.6% (inactive)
[O-][n+]1c2ccc3nonc3c2nn1-c1ccccc1Cl | 136 | 124% (inactive) | 136% (inactive) | 89.3% (inactive) | 95.1% (inactive) | 16.1% (inactive) | 79 | 95.1 | -0.4% (inactive) | -6.45% (inactive)
CCCC(=O)Nc1ccccc1-c1nnn(CC(=O)Nc2ccc(OCC)cc2)n1 | 108 | 87% (inactive) | 108% (inactive) | 62% (inactive) | 89.1% (inactive) | -8.82% (inactive) | 97.9 | 89.1 | 1.82% (inactive) | -4.75% (inactive)
CC(=O)c1cc2c(=O)c3cc(C)ccc3oc2nc1C | 102 | 72.5% (inactive) | 102% (inactive) | 68.4% (inactive) | 72.5% (inactive) | -7.35% (inactive) | 79.9 | 72.5 | -2.89% (inactive) | -1.43% (inactive)
NS(=O)(=O)c1ccc(NCc2c(F)cccc2Cl)cc1 | 100 | 95.5% (inactive) | 100% (inactive) | 102% (inactive) | 82.9% (inactive) | 6.38% (inactive) | 76.5 | 82.9 | -3.82% (inactive) | 7.54% (inactive)
O=C(Nc1cccnc1)c1ccc2c(c1)C(=O)N(Cc1cccnc1)C2=O | 96.5 | 99.5% (inactive) | 96.5% (inactive) | 103% (inactive) | 102% (inactive) | 7.77% (inactive) | 94.7 | 102 | -2.93% (inactive) | -1.64% (inactive)
O=C(Nc1cccnc1)Nc1ccc2c(c1)OCO2 | 102 | 74% (inactive) | 102% (inactive) | 78.1% (inactive) | 82.7% (inactive) | 12.9% (inactive) | 69.8 | 82.7 | -2.24% (inactive) | 6.03% (inactive)
COc1ccc(CCNC(=O)c2ccncc2)cc1OC | 107 | 110% (inactive) | 107% (inactive) | 96.3% (inactive) | 97.5% (inactive) | 12.2% (inactive) | 85.3 | 97.5 | -6.27% (inactive) | -3.71% (inactive)
Cc1cc(NC(=O)COC(=O)c2cccc(S(=O)(=O)N3CCOCC3)c2)no1 | 112 | 88% (inactive) | 112% (inactive) | 92.4% (inactive) | 91.1% (inactive) | 6.37% (inactive) | 84.8 | 91.1 | -5% (inactive) | 1.9% (inactive)
NCCN1CCN(CCN)CC1 | 106 | 77% (inactive) | 106% (inactive) | 84.6% (inactive) | 93.7% (inactive) | 12.2% (inactive) | 81.4 | 93.7 | -3.87% (inactive) | 2.38% (inactive)
CCCn1cc(SCC(=O)NCc2ccco2)c2ccccc21 | 98.5 | 90% (inactive) | 98.5% (inactive) | 92.3% (inactive) | 94% (inactive) | 15.4% (inactive) | 78.6 | 94 | -5.47% (inactive) | 0.48% (inactive)

Structure (SMILES) | viability [1] [%] | Her2 level [2] | viability [3] | viability [4] | viability [5] | differential viability (reversal) ([6]; H69AR cells + 2 uM doxorubicin) | viability [6, 9] [%] | viability [6, 10] [%] | inhibition [7] | inhibition [8]
CCOC(=O)C1=C(c2ccccc2)Nc2nc(C)nn2C1c1cccc(OC)c1OC (stereo not given) | 111 | 130% (inactive) | 111% (inactive) | 90.6% (inactive) | 90.2% (inactive) | 36.8% (inactive) | 53.4 | 90.2 | -2.24% (inactive) | -0.66% (inactive)
Cc1ccc(NC(=O)C2CCCN2S(=O)(=O)c2cccc3cccnc23)cc1F (stereo not given) | 98 | 97.5% (inactive) | 98% (inactive) | 102% (inactive) | 93.7% (inactive) | -6.31% (inactive) | 100 | 93.7 | -4% (inactive) | 3.93% (inactive)
COc1ccc(-n2c(Cc3cccn3C)nnc2SCC(=O)Nc2cccc(C)c2C)cc1 | 88.5 | 97% (inactive) | 88.5% (inactive) | 91.4% (inactive) | 93.8% (inactive) | -2.92% (inactive) | 96.7 | 93.8 | -0.64% (inactive) | -6.67% (inactive)
O=C(COc1ccccc1Cl)NCc1ccco1 | 89.5 | 78.5% (inactive) | 89.5% (inactive) | 103% (inactive) | 107% (inactive) | 15.4% (inactive) | 91.6 | 107 | -0.81% (inactive) | -3.93% (inactive)
COc1cc(C(=O)Nc2cccc(-c3nc4cc(C)ccc4o3)c2)cc(OC)c1OC | 95 | 80% (inactive) | 95% (inactive) | 66.8% (inactive) | 55.7% (inactive) | 4.43% (inactive) | 51.3 | 55.7 | -5% (inactive) | 4.76% (inactive)
OC(CCN1CCOCC1)(c1ccc(Cl)cc1)C1CCCCC1 (stereo not given) | 82.5 | 102% (inactive) | 82.5% (inactive) | 99.6% (inactive) | 82% (inactive) | -3.7% (inactive) | 85.7 | 82 | -0.4% (inactive) | 21.5% (inactive)
O=C(Nc1nc2c(s1)CCc1ccccc1-2)c1cccs1 | 102 | 74% (inactive) | 102% (inactive) | 72.2% (inactive) | 82.9% (inactive) | -4.96% (inactive) | 87.9 | 82.9 | -3.33% (inactive) | 8.41% (inactive)
COc1ccccc1NC(=O)NC1(C(=O)N2CCC(O)CC2)CCCCC1 | 103 | 97% (inactive) | 103% (inactive) | 99.2% (inactive) | 114% (inactive) | 4.86% (inactive) | 109 | 114 | -3.9% (inactive) | -4.13% (inactive)
O=C(CN1CCN(C(=O)c2ccccc2)CC1)Nc1ncc(Br)cc1Br | 76.5 | 100% (inactive) | 76.5% (inactive) | 92.2% (inactive) | 77.9% (inactive) | -6.92% (inactive) | 84.8 | 77.9 | -2.4% (inactive) | -5.74% (inactive)
CC1=C(C#N)C(c2ccoc2)C(C(=O)OCc2ccccc2)=C(N)S1 (stereo not given) | 100 | 88% (inactive) | 100% (inactive) | 99.5% (inactive) | 91.6% (inactive) | -0.82% (inactive) | 92.4 | 91.6 | -3.95% (inactive) | 0% (inactive)
COC(=O)Nc1ccc(S(=O)(=O)N(C)CC(F)(F)C(F)F)cc1 | 107 | 102% (inactive) | 107% (inactive) | 107% (inactive) | 93.1% (inactive) | -1.14% (inactive) | 94.2 | 93.1 | -6.05% (inactive) | 1.8% (inactive)
COc1cc(OC)cc(C(=O)NCc2n[nH]c(=S)n2-c2ccccc2OC)c1 | 97 | 88% (inactive) | 97% (inactive) | 109% (inactive) | 89.4% (inactive) | 0.11% (inactive) | 89.3 | 89.4 | -7.16% (inactive) | -1.33% (inactive)
COc1ccc(NC2c3ncccc3C(=O)N2Cc2ccccc2)c(OC)c1 (stereo not given) | 101 | 85.5% (inactive) | 101% (inactive) | 93.8% (inactive) | 95.8% (inactive) | 4.3% (inactive) | 91.5 | 95.8 | -1.56% (inactive) | 1.75% (inactive)
CCCN1CCC(NC(=O)Nc2ccc(OC)c(OC)c2)CC1 | 124 | 96.5% (inactive) | 124% (inactive) | 111% (inactive) | 90.7% (inactive) | 4.61% (inactive) | 86.1 | 90.7 | -1.69% (inactive) | -2.33% (inactive)
CCOC(=O)c1ccccc1NC(=O)N1CCn2c(C)ccc2C1CC (stereo not given) | 107 | 88% (inactive) | 107% (inactive) | 103% (inactive) | 84.8% (inactive) | 1.62% (inactive) | 83.2 | 84.8 | -4.46% (inactive) | -4.92% (inactive)
COc1ccc(C2CC(c3ccccc3)Nc3nc(NC(=O)c4cccs4)nn32)cc1 (stereo not given) | 81.5 | 94.5% (inactive) | 81.5% (inactive) | 83.3% (inactive) | 88.3% (inactive) | 4.87% (inactive) | 83.4 | 88.3 | -1.69% (inactive) | -5.08% (inactive)
